According to ChEMBL document CHEMBL1122797, “Benzisoxazolones: antimicrobial and antileukemic activity” (1984):
Values after ≈ are worked out from the molar mass of the structure shown. Values joined by “and” are separate entries in the source; they are usually repeats but may differ in a detail not shown here. Equal values may be shown once. Active and inactive are the calls of the source. The rule behind the calls is not given here.

Experiments:
[1] = system: Bacillus subtilis; assay: Evaluation of in vitro antimicrobial activity with an agar diffusion assay against Bacillus subtilis; format: functional
Outline: (§1)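 Agar diffusion assay. A standard antibiotic was run to validate the assays, with data reproducible to ± 3 mm between assays.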

[2] = system: Escherichia coli; assay: In vitro evaluation of antimicrobial activity with microplate broth dilution assay against Escherichia coli UC45; format: functional
Outline: (§2)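 Serial twofold dilutions prepared in modified brain heart infusion broth in microplate wells. Each well inoculated with standardized cell suspension to ~10^6 viable cells per mL of drug-supplemented medium. Plates incubated 37 °C for 20 h. MIC read as lowest concentration inhibiting visible growth.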

[3] = system: Escherichia coli; assay: Evaluation of in vitro antimicrobial activity with an agar diffusion assay against Escherichia coli; format: functional; outline: as §1
[4] = system: Klebsiella pneumoniae; assay: In vitro evaluation of antimicrobial activity with microplate broth dilution assay against Klebsiella pneumoniae UC58; format: functional; outline: as §2
[5] = system: Klebsiella pneumoniae; assay: Evaluation of in vitro antimicrobial activity with an agar diffusion assay against Klebsiella pneumoniae; format: functional; outline: as §1
[6] = system: L1210; assay: In vitro antileukemic (cytotoxic) activity against L1210 cells in suspension.; format: functional, Mus musculus; settings: for IC50: Mus musculus, L1210, read-out: ID50 (the source's name)
[7] = system: L1210; assay: In vitro evaluation of the antileukemic (cytotoxic) activity against L1210 cells in suspension; format: functional, Mus musculus
[8] = system: Micrococcus luteus; assay: Evaluation of in vitro antimicrobial activity with an agar diffusion assay against Micrococcus luteus; format: functional; outline: as §1
[9] = system: Penicillium oxalicum; assay: Evaluation of in vitro antimicrobial activity with an agar diffusion assay against Penicillium oxalicum; format: functional, pencillium oxalicum; outline: as §1
[10] = system: Proteus mirabilis; assay: In vitro evaluation of antimicrobial activity with microplate broth dilution assay against Proteus mirabilis UC6671; format: functional; outline: as §2
[11] = system: Providencia stuartii; assay: In vitro evaluation of antimicrobial activity with microplate broth dilution assay against Providencia stuartii UC6570; format: functional; outline: as §2
[12] = system: Proteus vulgaris; assay: Evaluation of in vitro antimicrobial activity with an agar diffusion assay against Proteus vulgaris; format: functional; outline: as §1
[13] = system: Pseudomonas; assay: Evaluation of in vitro antimicrobial activity with an agar diffusion assay against Pseudomonas fluorescence; format: functional; outline: as §1
[14] = system: Proteus vulgaris; assay: In vitro evaluation of antimicrobial activity with microplate broth dilution assay against Proteus vulgaris UC93; format: functional; outline: as §2
[15] = system: Pseudomonas aeruginosa; assay: Evaluation of in vitro antimicrobial activity with an agar diffusion assay against Pseudomonas aeruginosa; format: functional; outline: as §1
[16] = system: Salmonella typhi; assay: In vitro evaluation of antimicrobial activity with microplate broth dilution assay against Salmonella typhi UC215; format: functional, Salmonella enterica subsp. enterica serovar Typhi; settings: Salmonella enterica
Outline: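 Twofold serial dilutions in modified brain heart infusion broth in microplate wells, each inoculated with standardized cell suspension to about 10^6 viable cells/mL final. Incubated 37 °C for 20 h. MIC read as the lowest concentration inhibiting visible growth.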

[17] = In vitro evaluation of antimicrobial activity with microplate broth dilution assay against Salmonella schottmuelleri UC126; format: functional; outline: as §2
[18] = Evaluation of in vitro antimicrobial activity with an agar diffusion assay against Salmonella schottmuelleri; format: functional; outline: as §1
[19] = system: Saccharomyces pastorianus; assay: Evaluation of in vitro antimicrobial activity with an agar diffusion assay against Saccharomyces pastorianus; format: functional; outline: as §1
[20] = system: Shigella flexneri; assay: In vitro evaluation of antimicrobial activity with microplate broth dilution assay against Shigella flexneri UC143; format: functional; outline: as §2
[21] = system: Serratia marcescens; assay: In vitro evaluation of antimicrobial activity with microplate broth dilution assay against Serratia marcescens UC131; format: functional; outline: as §2
[22] = system: Staphylococcus aureus; assay: Evaluation of in vitro antimicrobial activity with an agar diffusion assay against Staphylococcus aureus; format: functional; outline: as §1
[23] = system: Enterococcus faecalis; assay: In vitro evaluation of antimicrobial activity with microplate broth dilution assay against Streptococcus faecalis UC694; format: functional, streptococcus feacal; outline: as §2
[24] = system: Staphylococcus aureus; assay: In vitro evaluation of antimicrobial activity with microplate broth dilution assay against Staphylococcus aureus UC76; format: functional; outline: as §2
[25] = system: Pseudomonas aeruginosa; assay: Evaluation of in vitro antimicrobial activity with an agar diffusion assay against Pseudomonas aeruginosa; Inactive; format: functional, organism-based; outline: as §1
[26] = system: Pseudomonas aeruginosa; assay: In vitro evaluation of antimicrobial activity with microplate broth dilution assay against Pseudomonas aeruginosa UC95; format: functional; outline: as §2
[27] = system: Enterococcus faecalis; assay: In vitro evaluation of antimicrobial activity with microplate broth dilution assay against Streptococcus faecalis UC694

Row | Compound | Zone of inhibition [1] [mm] | Zone of inhibition [3] [mm] | Zone of inhibition [5] [mm] | Zone of inhibition [8] [mm] | Zone of inhibition [9] [mm] | Zone of inhibition [12] [mm] | Zone of inhibition [13] [mm] | Zone of inhibition [15] [mm] | Zone of inhibition [18] [mm] | Zone of inhibition [22] [mm] | ID50 [6] | other results
1 | CC(=O)OCn1oc(=O)c2ccccc21 | 24 | 26 | 24 | 24 | 43 | 25 | 32 | 32 | 22 | 15 | – | MIC [2]: 125 µg/mL (≈ 603 µM); MIC [4]: 62.5 µg/mL (≈ 302 µM); IC50 [6]: 5.1 µg/mL (≈ 24.6 µM); ID90 [7]: 19 µg/mL (≈ 91.7 µM); MIC [10]: 62.5 µg/mL (≈ 302 µM); MIC [11]: 125 µg/mL (≈ 603 µM); MIC [14]: 15.6 µg/mL (≈ 75.3 µM); MIC [16]: 62.5 µg/mL (≈ 302 µM); MIC [17]: 62.5 µg/mL (≈ 302 µM); Zone of inhibition [19]: 17 mm; MIC [20]: 62.5 µg/mL (≈ 302 µM); MIC [21]: 15.6 µg/mL (≈ 75.3 µM); MIC [23]: > 250 µg/mL; MIC [24]: > 250 µg/mL
2 | CNC(=O)n1oc(=O)c2ccccc21 | – | – | 16 | – | – | 19 | – | 24 | – | – | 4.9 µg/mL and 14 µg/mL | –
3 | CC(=O)n1oc(=O)c2ccccc21 | 24 | 26 | 20 | 18 | 49 | 23 | 31 | 38 | 20 | – | 3.4 µg/mL and 8.7 µg/mL | Zone of inhibition [19]: 21 mm
4 | O=C(CCCCCI)OCn1oc(=O)c2ccccc21 | 15 | – | – | – | 26 | 15 | 23 | 17 | – | – | 19 µg/mL (≈ 48.8 µM) | –
5 | Cc1ccc(C(=O)OCn2oc(=O)c3ccccc32)cc1 | 20 | 18 | 21 | – | 24 | 22 | 20 | 22 | 17 | – | – | IC50 [6]: 4.6 µg/mL (≈ 16.2 µM); ID90 [7]: 17 µg/mL (≈ 60 µM)
6 | CS(=O)(=O)n1oc(=O)c2ccccc21 | – | – | – | – | – | – | – | 31 | – | – | 3.7 µg/mL and 8.6 µg/mL | –
7 | O=C(COc1ccccc1)OCn1oc(=O)c2ccccc21 | 20 | 18 | 22 | 19 | 24 | 21 | 31 | 19 | 20 | 15 | – | –
8 | CC(C)(C)C(=O)OCn1oc(=O)c2ccccc21 | 18 | 17 | 21 | 18 | 31 | 18 | 30 | 20 | 22 | 18 | – | –
9 | CC(C)C(=O)OCn1oc(=O)c2ccccc21 | 17 | 17 | 22 | 22 | 29 | 24 | 33 | 22 | 23 | 17 | – | –
10 | O=C(NCCCCCI)n1oc(=O)c2ccccc21 | – | – | – | – | – | – | – | – | – | – | 3.7 µg/mL and 8.6 µg/mL | Zone of inhibition [25]: inactive
11 | Cn1oc(=O)c2ccccc21 | – | – | – | – | – | – | – | – | – | – | – | Zone of inhibition [25]: inactive
12 | O=c1on(CO)c2ccccc12 | – | – | – | – | – | – | – | – | – | – | – | MIC [2]: 15.6 µg/mL (≈ 94.5 µM); MIC [4]: 31.6 µg/mL (≈ 191 µM); MIC [10]: 15.6 µg/mL (≈ 94.5 µM); MIC [11]: 31.2 µg/mL (≈ 189 µM); MIC [14]: 3.9 µg/mL (≈ 23.6 µM); MIC [16]: 7.8 µg/mL (≈ 47.2 µM); MIC [17]: 31.2 µg/mL (≈ 189 µM); MIC [20]: 15.6 µg/mL (≈ 94.5 µM); MIC [21]: 2 µg/mL (≈ 12.1 µM); MIC [26]: 7.8 µg/mL (≈ 47.2 µM); MIC [24]: 62.5 µg/mL (≈ 378 µM); MIC [27]: 250 µg/mL (≈ 1510 µM)
13 | CCCCCCCCCCCCCCCC(=O)OCn1oc(=O)c2ccccc21 | – | – | – | – | – | – | – | – | – | – | – | Zone of inhibition [25]: inactive
14 | Oc1onc2ccccc12 | 22 | 25 | 26 | 27 | 41 | 30 | 35 | 30 | 26 | 15 | 3.1 µg/mL and 8 µg/mL | Zone of inhibition [19]: 16 mm
15 | COCn1oc(=O)c2ccccc21 | – | – | – | – | – | – | – | – | – | – | – | Zone of inhibition [25]: inactive
16 | CNC(=O)OCn1oc(=O)c2ccccc21 | 16 | 30 | 23 | 33 | 46 | 32 | 33 | 39 | 28 | – | – | MIC [2]: 31.2 µg/mL (≈ 140 µM); MIC [4]: 62.5 µg/mL (≈ 281 µM); IC50 [6]: 3.5 µg/mL (≈ 15.8 µM); ID90 [7]: 8.6 µg/mL (≈ 38.7 µM); MIC [10]: 31.2 µg/mL (≈ 140 µM); MIC [11]: 62.5 µg/mL (≈ 281 µM); MIC [14]: 15.6 µg/mL (≈ 70.2 µM); MIC [16]: 15.6 µg/mL (≈ 70.2 µM); MIC [17]: 31.2 µg/mL (≈ 140 µM); MIC [20]: 31.2 µg/mL (≈ 140 µM); MIC [21]: 3.9 µg/mL (≈ 17.6 µM); MIC [26]: 15.6 µg/mL (≈ 70.2 µM); MIC [24]: 62.5 µg/mL (≈ 281 µM)
